Compound activity deposited in PubChem by several laboratories.
Shown are actives, neighbours in structure and some others; about 1.2% of the full set was active somewhere.
TbHK1 inh: T. brucei hexokinase 1 inhibition | recombinant TbHK1, G6PDH-coupled NADH A340 | inhibition, % at 10 µM | 220,000 compounds, 0.11% hits | AID 1430;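 active means inhibition of 50% or more in the single-dose primary screen; inactive means inhibition below 50%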
Dynein cargo inh: blocks dynein driven cargo transport along microtubules. 3617.4 mouse cells, GR-EGFP nuclear translocation imaging; test concentration mostly 20 µM; stimulated with dexamethasone, 1 µM; stronger effect = lower value. z-score, hits read low. 220,000 compounds, 0.47% hits;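 active means plate z-score of nuclear minus cytoplasmic receptor signal below a set negative limit, without overly bright fluorescence or cell loss, cut at about -3.5 in these data, passing the limit was not always enough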;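 further: z-score of nuclear minus cytoplasmic ring GR-EGFP intensity difference per well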
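Also added: dexamethasone, 1.0 µM final. Medium: tet-free, stripped-serum medium. Detection: fixed, Hoechst-stained cells imaged at 10x for EGFP. Read-out: nuclear-to-cytoplasmic GR-EGFP distribution per well. Times: induction 48 h, compound 1 h, agonist 30 min.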
HSV replic up: increases HSV replication in cells. HSV replication augmentation in cells, fold increase. maximum fold increase. 220,000 compounds, 0.005% hits. AID 1956; in the data active means maximum fold increase above about 1.5; tested in PC3 cells
Autophagy mod: alters autophagy in cells; MEF GFP-LC3 puncta imaging; test concentration mostly 10 µM; calls only at 10 µM (by protocol); 190,000 compounds, 0.98% hits; AID 463193;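 active means percentage of spot-positive cells more than 3 SD above its plate mean, without a fluorescence outlier flag or 80% toxicity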;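 further: spot-positive cell cutoff set from DMSO-treated cells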
HKDC1 inh: inhibitors of human hexokinase HKDC1; Q2TB90; recombinant HKDC1, G6PDH/diaphorase resazurin coupled fluorescence; inhibition, % at 20 µM; 340,000 compounds, 0.16% hits;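 active means inhibition above about 35% when tested at 20 µM, limit read from the data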;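 further: plate controls were DMSO wells with enzyme for no effect and DMSO wells lacking enzyme for full effect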
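Material – in-house recombinant HK5 (HKDC1) enzyme · Quantity – HKDC1 at 5 µg/mL · Buffer or medium – pH 8.0 Tris buffer with 10 mM MgCl2 · Reagent – glucose with 1 mM ATP · Dosing – single 20 µM dose · Times – reaction time 90 min, room temperature, protected from light · Technique – resorufin fluorescence at 613 nm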
PERK inh: blocks human PERK kinase; 220,000 compounds, 0.17% hits; CHO PERK-DD fusion, SEAP luminescence translation reporter; AID 1416; inhibition, % at 5.6 µM; Q9NZJ5;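 active means inhibition above the mean inhibition of all tested compounds plus 3 SD, set separately per screening campaign, cut at about 2.9% in these data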;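 further: PERK kinase domain activated by AP20187 dimerizer at 100 nM; 0% = DMSO with dimerizer and 100% = rapamycin at 8.4 µM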
Target sequence (Q9NZJ5 whole entry, looked up, the tested form may be a part): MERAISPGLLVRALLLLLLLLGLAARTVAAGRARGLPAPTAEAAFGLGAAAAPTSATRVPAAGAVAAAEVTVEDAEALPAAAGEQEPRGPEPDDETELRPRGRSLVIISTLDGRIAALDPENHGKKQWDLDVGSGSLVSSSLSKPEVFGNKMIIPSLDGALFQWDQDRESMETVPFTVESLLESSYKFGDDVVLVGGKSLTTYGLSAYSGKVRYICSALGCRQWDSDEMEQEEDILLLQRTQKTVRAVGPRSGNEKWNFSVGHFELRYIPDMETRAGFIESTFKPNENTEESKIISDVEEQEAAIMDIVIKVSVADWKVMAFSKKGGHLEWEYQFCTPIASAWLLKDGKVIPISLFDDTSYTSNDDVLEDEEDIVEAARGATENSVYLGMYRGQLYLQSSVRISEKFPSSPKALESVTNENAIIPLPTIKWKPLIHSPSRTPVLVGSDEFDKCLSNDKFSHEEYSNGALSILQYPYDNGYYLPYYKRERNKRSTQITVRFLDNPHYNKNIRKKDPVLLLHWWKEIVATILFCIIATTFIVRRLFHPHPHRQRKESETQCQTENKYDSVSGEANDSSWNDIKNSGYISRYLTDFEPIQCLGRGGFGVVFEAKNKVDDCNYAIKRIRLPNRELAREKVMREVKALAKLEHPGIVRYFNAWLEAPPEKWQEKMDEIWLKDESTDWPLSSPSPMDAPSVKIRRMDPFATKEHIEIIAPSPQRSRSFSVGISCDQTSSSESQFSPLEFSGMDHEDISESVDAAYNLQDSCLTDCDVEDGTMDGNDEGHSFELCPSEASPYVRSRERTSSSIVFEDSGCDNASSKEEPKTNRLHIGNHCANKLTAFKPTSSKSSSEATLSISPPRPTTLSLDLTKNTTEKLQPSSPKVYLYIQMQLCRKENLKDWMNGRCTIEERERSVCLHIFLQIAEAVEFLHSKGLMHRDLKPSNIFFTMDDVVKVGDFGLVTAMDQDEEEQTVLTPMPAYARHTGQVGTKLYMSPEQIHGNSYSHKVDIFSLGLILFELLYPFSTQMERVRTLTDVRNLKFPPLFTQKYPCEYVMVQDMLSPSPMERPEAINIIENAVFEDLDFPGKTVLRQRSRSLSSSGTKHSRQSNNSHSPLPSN
Numbers without * were called inactive; i = inactive; x = no result shown; + = active, no number.

SMILES	TbHK1 inh	Dynein cargo inh	HSV replic up	Autophagy mod	HKDC1 inh	PERK inh
C(=N\Nc1ncnc2ccccc12)/c1ccccc1	-37	1.1	i	+	6	0
COc1cc(C(=O)N/N=C/c2sccc2C)cc(OC)c1OC	-49	-0.29	i	+	-2	0
C[C@H](CO)N1C[C@H](C)[C@@H](CN(C)C(=O)Nc2ccccc2)Oc2c(NS(=O)(=O)c3cccs3)cccc2C1=O	x	x	x	x	-2	x
COc1ccc(NC(=O)c2ccccc2NC(=O)CSc2ccccc2)cc1	-4	0.27	i	i	4	0
CC(C)n1ncc2c(C(=O)NCC(=O)Nc3ccccc3Br)cc(C3CC3)nc21	x	x	x	x	-3	x
COc1cc(/C=N/c2oc(C)c(C)c2C#N)cc(Br)c1O	x	x	x	x	12	x
COc1ccc2nc(SCC(=O)Nc3ccc4sc(C)nc4c3)c(C#N)cc2c1	-9	4.8	i	+	-1	2
CC(=O)c1sc(NC(=O)c2cc(=O)c3ccccc3o2)nc1C	-17	-0.86	i	+	-1	2
CCCNc1c(F)c(F)c2c(C)c3ccccc3nc2c1F	-8	-2.2	i	+	7	1
CC(=O)NC1CCN(C(=O)N2CCCC2)CC1	5	1.7	i	+	-2	0
CCN1CCCC1CNC(=O)c1cc([N+](=O)[O-])c(N(C)C)cc1OC (configuration not stated)	x	x	x	x	-7	x
COc1ccc(C(=O)C(CCCCC(CN(C)C)C(=O)c2ccc(OC)cc2)CN(C)C)cc1 (configuration not stated)	-1	-0.18	x	i	-4	-1
CC(C)Sc1nc(C(F)(F)F)cc(=O)n1-c1ccccc1	4	0.3	i	i	5	3.0*
CC(=O)Nc1ccc(S(=O)(=O)Nc2ccc(Nc3ccccc3)cc2)cc1	x	x	x	x	-2	x
Cc1ccc(NC(=O)c2cccc(-n3cnnn3)c2)cc1Cl	x	x	x	x	-6	x
CCOC(=O)c1c(C)[nH]c(C(=O)N/N=C\c2ccccc2Cl)c1C	-1	-0.37	i	+	-6	0
CCOc1ccccc1CNC(=O)CCCc1cn(C)c2ccccc12	3	0.62	x	+	-6	-1
O=C1c2cc(CO)cc(O)c2C(=O)c2c(O[C@@H]3OC(CO)[C@@H](O)[C@@H](O)[C@@H]3O)cccc21 (some centres not stated)	x	x	i	x	9	x
Cn1c(O)c(C=NCCCCCC(=O)O)c(=O)n(C)c1=O	x	x	x	x	-4	x
Cc1cccc(NC(=O)c2cc(-c3ccc(C)s3)nc3ccccc23)n1	-6	-0.26	i	+	-3	-1
COc1cc2[nH]c(=O)n(Cc3ccc(C(=O)NC4CCCC4)cc3)c(=O)c2cc1OC	-10	0.74	i	i	-3	-1
Cc1nc(CN(C)C(=O)c2ccccc2OC2CCN(S(C)(=O)=O)CC2)cs1	-2	0.29	i	+	-8	0
CC(Oc1ccc(Br)cc1)C(=O)Nc1cc(Cl)ccc1N1CCN(C)CC1 (configuration not stated)	x	x	x	x	6	x
COc1ccccc1N1C(=O)CC(Sc2nccc(C)n2)C1=O (configuration not stated)	-5	-0.52	i	i	-5	0
Cc1[nH]c2ccccc2c1C(C#N)(C#N)C1C(=O)c2ccccc2C1=O	-11	-2.9	i	x	57*	1
SMILES	TbHK1 inh	Dynein cargo inh	HSV replic up	Autophagy mod	HKDC1 inh	PERK inh
O=C(O)CC(c1ccc(F)cc1F)N1Cc2ccccc2C1=O (configuration not stated)	x	x	x	x	-6	x
CCCCOc1ccccc1NC(=O)Cn1c(-c2nonc2N)nc2ccccc21	-1	-0.25	i	+	1	0
O=C(O)c1cccc(Br)c1	x	x	x	x	-3	x
CC(C)(C)c1ccc(C(=O)Oc2ccccc2CCC(=O)O)cc1	1	0.79	i	x	-1	3.4*
O=c1c2c3nc4ccccc4nc3n(-c3ccc4c(c3)OCCO4)c2ncn1C1CCCC1	x	x	x	x	48*	x
COc1ccc(-c2c(C)n([O-])c3c([n+]2=O)CCCC3)cc1OC	-7	-0.25	i	+	x	0
O=[N+]([O-])c1ccc(Nc2c3ccccc3nc3ccccc23)cc1	-1	0.78	i	+	19	0
O=C(CN1CCN(c2ccc(O)cc2)CC1)Nc1cc([N+](=O)[O-])ccc1Cl	-5	0.26	i	+	2	0
CCSc1nc2ccccc2n1C(=O)/C=C/c1ccc(OC)c(OC)c1	-11	-0.83	i	i	14	1
CCCCCCCCCCCCCCCC(=O)OC[C@H](COP(=O)([O-])OCC[N+](C)(C)C)OC(=O)CCCCCCCCCCCCCCC	2	-0.28	i	i	x	3.0*
CCn1c(=O)cc(SCC(=O)NCc2ccco2)c2ccccc21	-4	-0.35	i	+	10	-1
CCOC(=O)N1CCN(C(=O)CSC2=NS(=O)(=O)c3ccccc3N2)CC1	x	x	x	x	-1	x
CCOCCOC(=O)c1[nH]c2c(c1C)C(=O)CC(c1cccs1)C2 (configuration not stated)	-4	0.55	i	+	0	1
COC(=O)c1scc(C)c1N1C(=O)c2ccccc2C1=O	8	-0.34	i	x	1	2.9*
CC(C)(C)c1ccc(C(=O)NCCCNC(=O)c2ccccn2)cc1	x	x	x	x	-5	x
O=[N+]([O-])c1ccccc1Nc1c2ccccc2nc2ccccc12	-16	1.2	i	i	1	1
Cc1oc(-c2ccccc2F)nc1CS(=O)CC(=O)NC1CCCCC1 (configuration not stated)	x	x	x	x	-4	x
CC(Sc1nnc(-c2ccccc2F)n1C)C(=O)NC1CCCCC1 (configuration not stated)	x	x	x	x	-6	x
CCSc1ccccc1C(=O)n1nnc2ccccc21	-3	-4*	i	i	6	0
CCCCCCOc1ccc(/C=c2\s/c(=C(/C#N)C(=O)NCc3ccco3)n(-c3ccccc3)c2=O)cc1	5	2.6	i	+	-14	-1
CNc1ccc(/C=C2\COc3ccccc3C2=O)cc1[N+](=O)[O-]	-6	0.7	i	i	1	3
CC(=O)Nc1sc(N)nc1-c1ccccc1	-1	-0.75	i	+	-3	2
COc1ccc2c(CC(=O)Nc3ccc(OC)nc3)coc2c1	-7	-1	i	+	0	0
CCCn1nnc(NC(=O)c2cccc(OCC)c2)n1	2	-0.47	i	+	-2	0
COc1ccccc1-c1ccc2nnc(SC)n2n1	x	x	x	x	-2	x
N#C/C(=C\C=C\c1ccccc1[N+](=O)[O-])c1nc(-c2ccc3c(c2)OCO3)cs1	-7	-0.78	i	+	13	1
COc1cc([N+](=O)[O-])ccc1NC(=O)CN1C(=O)NC2(CCCCC2C)C1=O (configuration not stated)	x	x	x	x	-1	x
